From PubChem BioAssay
ERAP1 inh = blocks human ERAP1 aminopeptidase activity. recombinant ERAP1, Leu-AMC fluorescence, 60 min. inhibition, % at 10.7 µM. AID 652197. 340,000 tested, 0.15% active. Q9NZ08;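 active means mean replicate inhibition of at least 30%, or all replicates individually reaching that 30% level; inactive means mean below 30% and not every replicate reaching it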
FGF22 binding = FGF22 (human) thermal shift binding | Q9HCT0 | recombinant FGF22 thermal shift, SYPRO orange fluorescence; percent of sucrose octasulfate shift, DMSO zero | activity (Tm shift, normalised), % at 9.99 µM | 340,000 tested, 1.5% active;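 active means mean Tm shift, scaled 0 neutral to 100 positive control, at about 1.3% or above, every replicate too, limit read from the data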
Target sequence (Q9HCT0 whole entry, looked up): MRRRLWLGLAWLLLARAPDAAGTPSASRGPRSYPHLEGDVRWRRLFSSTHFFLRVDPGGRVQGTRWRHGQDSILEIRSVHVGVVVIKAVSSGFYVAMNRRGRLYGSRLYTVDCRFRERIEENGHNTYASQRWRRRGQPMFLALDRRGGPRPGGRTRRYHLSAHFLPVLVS
SIRT5 inh = sirtuin-5 (human) deacylase inhibition; Q9NXA8; Purified SirT5, succinyl-peptide AMC, trypsin-coupled fluorescence; inhibition, % at 15 µM; 330,000 tested, 1.1% active; in the data active means inhibition above about 15%
Target sequence (Q9NXA8 whole entry, looked up): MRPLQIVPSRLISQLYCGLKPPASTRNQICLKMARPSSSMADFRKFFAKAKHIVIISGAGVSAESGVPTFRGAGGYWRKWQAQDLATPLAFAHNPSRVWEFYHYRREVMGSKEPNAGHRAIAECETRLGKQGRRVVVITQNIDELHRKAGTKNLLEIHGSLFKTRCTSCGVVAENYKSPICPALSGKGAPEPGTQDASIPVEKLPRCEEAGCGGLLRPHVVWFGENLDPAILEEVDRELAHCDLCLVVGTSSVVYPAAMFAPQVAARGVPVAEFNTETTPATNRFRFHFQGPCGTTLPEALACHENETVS
PGC1a acetyl inh = modulators of PGC1a acetylation; U2OS PGC1a acetylation, AlphaScreen anti-acetyl-lysine; with virally co-expressed GCN5 acetyltransferase; inhibition, % at 15.6 µM; 350,000 tested, 0.17% active; AID 651687;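 active means every replicate shows inhibition of at least 40%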
FN deposition inh = fibronectin deposition inhibition | inhibition, % at 12.6 µM | AH1F fibroblasts, Alexa488-fibronectin deposition fluorescence, overnight | 350,000 tested, 0.086% active;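 active means mean inhibition across replicates of 30% or more, regardless of how many single replicates reach that level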
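Assay system: AH1F fibroblasts assembling fluorescent fibronectin matrix; Amount: 10000 AH1F cells per well; Buffer or medium: DMEM, 2% serum; Probe or stimulus: Alexa488-fibronectin, 24 nM final in well; Doses: single compound dose, delivered by pin transfer; Incubation: 1 h adhesion, overnight exposure; Measured by: fluorescence 485/525 nm; Read-out: fibronectin deposition inhibition.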
Numbers stand for hits; i = inactive; nt = no result shown. Hits are enriched below; roughly 2.2% of the tested compounds scored in any of these assays.

SMILES	ERAP1 inh	FGF22 binding	SIRT5 inh	PGC1a acetyl inh	FN deposition inh
C[C@H]1COC[C@@H](C/C=C/c2ccccc2)N1c1ccccc1	i	43	nt	i	i
Cc1ccc(S(=O)(=O)Nc2ccc3c(c2)CC(=O)N([C@@H](C)CO)C[C@H](C)[C@@H](CN(C)C)O3)cc1	i	i	i	i	nt
O=C(NCC[C@H]1CC[C@H](NC(=O)C2CCC2)[C@@H](CO)O1)Nc1ccc(Cl)cc1	i	i	i	i	nt
Cc1ccccc1-c1ccc([C@@H]2[C@H](CO)N3CCCCN(C(=O)Nc4ccc(F)cc4)C[C@@H]23)cc1	i	i	17	i	nt
O=C(c1ccc(Cl)cc1)C(CN1CCCC1)c1ccccc1 (stereo not given)	i	i	i	nt	53
CC(C)C(=O)N=c1sc2cc(F)cc(F)c2n1C	i	i	17.1	nt	i
CCOc1ccc(CCN2C(=O)C(=O)N([C@@H](CC(C)C)CN3CCC[C@H]3CN3C(=O)C(=O)NC[C@@H]3Cc3ccc(O)cc3)C[C@@H]2Cc2ccccc2)cc1	i	43.3	nt	nt	i
O=[N+]([O-])c1c(Nc2ccc(O)cc2)cc(Cl)c2nonc12	42	i	17	nt	54
Cc1noc(C)c1NC(=O)Nc1ccc2c(c1)C(=O)N([C@H](C)CO)C[C@H](C)[C@H](CN(C)C(=O)Nc1c(C)noc1C)O2	i	i	i	i	nt
CCCCc1c(-c2cccc(Br)c2)ncn1CCc1ccccc1OC	i	34.6	i	nt	i
CSc1nsc(SC)c1NC(=O)Nc1ccccc1C	i	i	i	103	i
O=C(Cn1c(=O)oc2ccccc21)Nc1cccc(Cl)c1	i	i	28	i	i
Cc1ccc(S(=O)(=O)Nc2ccc3c(c2)C(=O)N([C@H](C)CO)C[C@@H](C)[C@H](CN(C)Cc2ccc(C(F)(F)F)cc2)OCCCC[C@H](C)O3)cc1	i	i	i	i	i
COc1ccc(CCNC(=O)C(=O)c2c(C)[nH]c3ccccc23)cc1	i	i	i	i	i
CCc1cccc(CC)c1NC(=S)NC(C)c1ccccc1 (stereo not given)	i	44	i	nt	i
CNc1ccc(Br)cc1C(O)c1ccccc1 (stereo not given)	i	i	37.5	nt	i
COc1cccc(-n2c(=O)c3ccccc3n(CC(=O)NCC3CCCO3)c2=O)c1 (stereo not given)	i	i	i	nt	i
C[C@@H]1CN([C@@H](C)CO)S(=O)(=O)c2ccc(C3=CCCCC3)cc2O[C@@H]1CN(C)C(=O)Cc1cccnc1	i	i	i	i	nt
O=C1CCCc2c1cc(C(=O)Nc1ccc(Br)cn1)c(=O)n2-c1ccccc1	nt	nt	nt	i	i
O=c1[nH]nc(-c2ccc(NCCCO)c([N+](=O)[O-])c2)c2ccccc12	i	i	i	59	i
COC(=O)[C@H](CC(C)C)NC(=O)Nc1cccc(Br)c1	i	i	i	i	i
CCCNC(=O)N1[C@H](CO)[C@H]2c3ccccc3N(C(=O)Nc3ccccc3)C[C@H]21	nt	nt	nt	i	i
COc1ccc(-n2cnc3cc(C(=O)NCCN4CCOCC4)ccc32)cc1	i	44	i	nt	i
Cc1ccc(S(=O)(=O)Nc2ccc3c(c2)C(=O)N([C@H](C)CO)C[C@H](C)[C@@H](CN(C)C(=O)Nc2ccc(C(F)(F)F)cc2)OCCCC[C@H](C)O3)cc1	i	i	16	i	i
COc1ccc(-c2cc(C(=O)N/N=C/c3cccnc3)c3ccccc3n2)cc1	i	i	i	nt	i
SMILES	ERAP1 inh	FGF22 binding	SIRT5 inh	PGC1a acetyl inh	FN deposition inh
CCOC(=O)c1cc(=O)[nH]c2ccccc12	i	43.4	i	nt	i
C[C@@H]1CCCCO[C@@H](CN(C)Cc2ccc(C(=O)O)cc2)[C@H](C)CN([C@@H](C)CO)C(=O)c2cc(NC(=O)c3ccncc3)ccc2O1	i	i	i	i	nt
NC(=S)NCc1cccnc1	i	43	i	nt	i
CC/C(=C\C1CCCCC1)C(NP(=O)(c1ccccc1)c1ccccc1)c1ccccc1 (stereo not given)	i	i	22	i	i
CCOc1ccc(NC(=S)NCc2ccco2)cc1	i	i	17	i	i
Cc1cc(C)n(C(=O)c2ccccc2[N+](=O)[O-])n1	i	i	i	nt	i
O=C(O)CC1=C(Nc2ccccc2)C(=O)N(c2ccccc2)C1c1ccc(F)cc1 (stereo not given)	i	43	i	nt	i
COc1ccc(C(=O)Nc2cccc3cccnc23)cc1OC	i	i	20	i	i
COc1cc(/C=N/NC(=S)Nc2cccc(C(=O)O)c2)cc(OC)c1OC	i	i	23	i	i
O=C(N[C@H]1CC[C@@H](CCNS(=O)(=O)c2ccccc2)O[C@@H]1CO)c1cccc(F)c1	i	i	i	i	i
COc1ccc2[nH]c(C)c(CCNC(=S)Nc3ccccc3OC)c2c1	i	43.4	i	nt	i
C[C@@H]1CN([C@H](C)CO)S(=O)(=O)c2ccc(C3=CCCCC3)cc2O[C@@H]1CN(C)C(=O)Cc1cccnc1	i	i	15	i	nt
COc1ccc(NC(=O)N(C)C[C@H]2Oc3ccc(NC(=O)Nc4ccc(C(F)(F)F)cc4)cc3CC(=O)N([C@H](C)CO)C[C@@H]2C)cc1	i	i	i	i	nt
Cc1cccc(N2CCN(C(=S)c3ccc([N+](=O)[O-])cc3)CC2)c1	i	i	i	nt	i
N#Cc1c(SCC(=O)Nc2nncs2)sc2c(O)cc(=O)[nH]c12	i	i	43	i	i
S=c1nc[nH]c2c1cnn2Cc1ccccc1	i	i	i	44.6	i
COc1ccc(C#Cc2ccc3c(c2)[C@]2(C(=O)N3)[C@H](C(=O)Nc3nc4ccccc4s3)[C@H]3C(=O)O[C@H](c4ccccc4)[C@H](c4ccccc4)N3[C@@H]2c2ccccc2OCCO)cc1	i	i	i	i	nt
CCN(C[C@H]1[C@H](c2ccccc2)[C@@H](CO)N1C(C)=O)C(=O)c1cccc(F)c1	i	i	nt	i	nt
C[C@@H]1CN([C@H](C)CO)C(=O)c2cc(-c3cccc(C#N)c3)cnc2O[C@@H]1CN(C)C(=O)C1CC1	i	i	i	i	nt
O=C(c1ccc(C(F)(F)F)cc1)C1CCCN(C(=O)Cn2cncn2)C1 (stereo not given)	i	i	i	i	i
CO[C@H](CN(C)C(=O)c1cc(Cl)cc(Cl)c1)[C@@H](C)CN(C(=O)Nc1ccc(F)cc1)[C@H](C)CO	i	i	i	i	i
C[C@H](CO)N1C[C@H](C)[C@@H](CN(C)S(=O)(=O)c2ccc(F)cc2)Oc2ccc(NC(=O)Cn3cnnn3)cc2C1=O	i	i	i	i	nt
Cc1cc(NC(=O)COC(=O)[C@@H](NS(=O)(=O)c2ccccc2)C(C)C)no1	i	43	i	i	i
CS(=O)(=O)c1ccc2nc(NC(=O)CCN3C(=O)c4ccccc4C3=O)sc2c1	i	43	i	i	i
CNC(=O)C[C@@H]1CC[C@@H]2[C@H](COc3ccc(NC(=O)c4cc(F)cc(F)c4)cc3C(=O)N2C)O1	i	i	16	i	i
Cc1cccc(Nc2nc(N)nc(CN3CCN(c4ccccc4F)CC3)n2)c1	nt	nt	nt	i	i
CC(=O)c1cccc(CN2CCN(C(C)C)C(CCO)C2)c1 (stereo not given)	i	44	i	nt	i
O=C(CC1CC1)Nc1ccc2c(c1)[C@H]1C[C@@H](CC(=O)NC3CCCC3)O[C@H](CO)[C@H]1O2	i	i	i	i	i
